NCF1 inh: p47phox (human) inhibition. P14598. p47phox/p22phox peptide binding, fluorescence polarization, 2 h. inhibition, % at 24.7 µM. 220,000 tested, 0.53% active. AID 1274;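 active = inhibition above about 30%, limit read from the data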
Hck-Nef inh: inhibitors of human Hck kinase activated by Nef | inhibition, % at 20 µM | Recombinant Hck-YEEI plus Nef, Z-Lyte FRET kinase assay | 220,000 tested, 0.68% active | P08631;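 active = Hck-Nef kinase inhibition above about 50%, limit read from the data; inactive = inhibition below that limit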
Target sequence (P08631 whole entry, looked up): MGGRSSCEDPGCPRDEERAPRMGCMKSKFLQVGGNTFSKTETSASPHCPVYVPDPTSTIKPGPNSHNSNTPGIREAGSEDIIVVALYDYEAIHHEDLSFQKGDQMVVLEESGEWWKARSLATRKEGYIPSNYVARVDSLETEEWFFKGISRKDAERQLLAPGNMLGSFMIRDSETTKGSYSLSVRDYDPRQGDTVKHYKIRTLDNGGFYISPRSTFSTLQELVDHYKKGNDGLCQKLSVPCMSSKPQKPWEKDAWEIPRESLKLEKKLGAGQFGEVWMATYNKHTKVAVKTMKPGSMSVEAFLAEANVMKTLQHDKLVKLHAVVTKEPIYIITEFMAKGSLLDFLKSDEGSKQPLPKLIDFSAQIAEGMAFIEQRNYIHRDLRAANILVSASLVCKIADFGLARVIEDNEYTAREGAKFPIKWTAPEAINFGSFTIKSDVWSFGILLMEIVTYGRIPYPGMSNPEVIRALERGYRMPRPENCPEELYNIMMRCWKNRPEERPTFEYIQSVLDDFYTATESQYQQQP
WT yeast gro inh: growth inhibition of WT yeast, mitochondrial fusion screen; mitochondrial fusion phenotypic screen, WT strain; 190,000 tested, 2.1% active; inhibition, % at 10 µM; in the data active = inhibition above about 58%; tested in S. cerevisiae
Calb biofilm kill: mixtures killing C. albicans biofilm; C. albicans biofilm persisters + clotrimazole, fluorescence viability; primary screen in compound mixtures of four per well; inhibition, % at 7.6 µM; 120,000 tested, 0.02% active; AID 1242;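 active = inhibition above 30.3% in the primary screen of four-compound pools, then above 30% when the compound was retested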;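 note: compounds exposed to preformed 24 h biofilms for 48 h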
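System: C. albicans CAF4-2 wild-type biofilms; Medium: RPMI/MOPS medium, pH 7.0; Reagent: Clotrimazole, 50 µg/mL; Times: biofilm formation 24 h, compound exposure 48 h, 37 °C; Detection: 2-h Alamar Blue fluorescence, 535/590 nm excitation/emission; Evaluation: percent inhibition of biofilm viability.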
Arbovirus anti: blocks arbovirus infection. arbovirus infection cell-based antiviral screen. inhibition, % at 10 µM. AID 1251. 200,000 tested, 0.37% active; in the data active = inhibition above about 30%
RAM network inh: yeast RAM network inhibition; S. cerevisiae dse1pr::URA3 reporter, 5-FOA growth OD615, 2 d; analog-sensitive cbk1-as2 kinase mutant strain; inhibition, % at 50 µM; 190,000 tested, 1.8% active; AID 868;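 active = inhibition above a set limit, 3 SD over mean compound inhibition, cut at about 8.4% in these data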;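 note: inhibition rescues growth on 5-FOA so higher OD means more RAM inhibition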
Each line names hits and unclear results; the compound was inactive in the other large screens. An excerpt weighted towards active compounds, which were near 4.6% of everything screened.

Cc1cc(C)c(S(=O)(=O)CCC(C)C)c(=O)[nH]1	none
COC(=O)C1CSC(C(=O)OC)N1C(=O)CN1CCN(c2ccc(OC)cc2)CC1 (stereo not given)	none
Cc1cc(C)c(Cc2c(C)nc3c(C(=O)NCc4ccco4)cnn3c2C)c(C)c1	WT yeast gro inh 62.7 (no result: Calb biofilm kill)
O=c1[nH]ncc(N2CCN(C(c3ccccc3)c3ccccc3)CC2)c1Cl	WT yeast gro inh 69
N#CCCCN1C(=O)C(=C(C#N)C#N)c2ccccc21	none
O=C(CCC(=O)OC(C(=O)c1ccccc1)c1ccccc1)Nc1ccccc1 (stereo not given)	none (no result: Calb biofilm kill)
Cc1cc(=O)oc2c3c(ccc12)OC/C3=N/N	none (no result: WT yeast gro inh, Arbovirus anti, RAM network inh)
Cc1nn2c(Nc3ccc(F)cc3)c3c(nc2c1-c1ccccc1)CCC3	none
CCCCCCN(C(=O)CCCCCN1C(=O)NC(c2ccc(Cl)cc2)C(C(=O)OCc2ccccc2)=C1C)C(C(=O)NCCCC)c1ccc(OCC(=O)OC)c(C(=O)OC)c1 (stereo not given)	RAM network inh 10
O=C(Nc1scc(-c2ccc(F)cc2)c1C(=O)O)c1ccco1	Arbovirus anti 35 (no result: Calb biofilm kill)
Cn1c(C(=O)NCc2cccs2)cc2oc3ccccc3c21	none (no result: Calb biofilm kill)
CCOC(=O)CCSCC(=O)N1N=C(c2cccs2)CC1c1ccc(C)cc1 (stereo not given)	RAM network inh 9.3
COc1ccc([N+](=O)[O-])cc1NC(=S)NC(C)=O	none
Cc1cccn2c(=O)c(C=NCCO)c(NCc3ccco3)nc12	none (no result: Calb biofilm kill)
Cc1ccc(-c2csc(NC(=O)/C=C/c3ccco3)c2C(=O)O)cc1	Hck-Nef inh 52, Arbovirus anti 71
N#Cc1nc(-c2cccs2)oc1NCCCN1CCOCC1	none (no result: Calb biofilm kill)
CC1CN(c2nc3c(c(=O)n(C)c(=O)n3C)n2Cc2c(F)cccc2Cl)CC(C)O1 (stereo not given)	none (no result: Calb biofilm kill)
CCCCCOc1ccc(CSC(=N)N)cc1[N+](=O)[O-]	WT yeast gro inh 77 (no result: Calb biofilm kill)
O=C(/C=C\c1ccco1)Nc1nc(-c2ccccc2)cs1	none
COc1ccccc1NC(=O)c1csc2c1CCCC2	none (no result: Calb biofilm kill)
O=C1COc2ccc(C(=O)COc3ccc([N+](=O)[O-])cc3)cc2N1	none (no result: WT yeast gro inh, Arbovirus anti, RAM network inh)
COc1ccccc1-c1nc(C#N)c(N2CCc3ccccc3C2)o1	RAM network inh 10 (no result: Calb biofilm kill)
CN(C)S(=O)(=O)c1cccc(-n2sc3ccccc3c2=O)c1	NCF1 inh 93, WT yeast gro inh 67
CC(C)n1cnnc1SCC(=O)Nc1ccc(Br)cc1F	none
CS(=O)(=O)N1CCN(c2ccccc2[N+](=O)[O-])CC1	none
CC(=O)c1ccc(Oc2cc(C)nc(N3CCOCC3)n2)cc1	none
CCC(=O)Nc1nc(-c2cc([N+](=O)[O-])cs2)cs1	none
Cc1ccc(NC(=O)C(OC(=O)c2ccccc2Cl)c2ccccc2)cc1Cl (stereo not given)	RAM network inh 8.9
O=c1c2ccccc2sn1-c1ccccc1	NCF1 inh 60, Hck-Nef inh 96 (no result: Calb biofilm kill)
Cc1[nH]ccc(=O)c1OCc1ccccc1	NCF1 inh 59.4 (no result: Calb biofilm kill)
C=CCn1c(CCCOc2ccc(Cl)cc2Cl)nnc1SCC(=O)Nc1nccs1	RAM network inh 8.9 (no result: Calb biofilm kill)
CCn1c(=O)c(C(=O)Nc2ccsc2C(=O)OC)c(O)c2ccccc21	none
c1ccc(-c2noc(-c3ccccc3-c3ccccc3)n2)cc1	WT yeast gro inh 72 (no result: Calb biofilm kill)
CCOc1cc(S(=O)(=O)Nc2ccc(Cl)cn2)ccc1Cl	none
Cc1nn(C)cc1/C=N/NC(=O)C(C)(C)Oc1ccc(Cl)cc1	none (no result: Calb biofilm kill)
O=C(Nc1nnc(CCS(=O)(=O)c2ccc3ccccc3c2)s1)c1ccc([N+](=O)[O-])cc1	RAM network inh 8.4
O=S(=O)(Cc1ccccc1)N1CCC(c2nc(-c3cccs3)no2)CC1	none (no result: Calb biofilm kill)
CCN1CCN(c2ccc(NC(=O)c3ccc4c(c3)OCO4)cc2)CC1	WT yeast gro inh 64.0 (no result: Calb biofilm kill)
N#Cc1nc(/C=C/c2ccccc2)oc1NCCCN1CCOCC1	Hck-Nef inh 54 (not shown: WT yeast gro inh, Arbovirus anti, RAM network inh)
O=C(COc1ccccc1C(=O)NCC1CCCO1)Nc1ccc(Br)cc1 (stereo not given)	none
COC(=O)C1=C(C)N(c2cccc(OC)c2)C(=O)/C1=C\c1ccco1	RAM network inh 9.0
Cc1ccc(-n2cc(C(=O)c3ccc(F)cc3)nn2)cc1Cl	WT yeast gro inh 68 (no result: Calb biofilm kill)
Cn1cccc1/C=C1\SC(=O)N(c2ccc(O)cc2)C1=O	none
Cc1ccc(C(=O)Nc2ccc(C)c(S(=O)(=O)Nc3ccccc3Cl)c2)s1	WT yeast gro inh 70
Fc1ccccc1N1CCN(Cc2cnc(Cl)s2)CC1	none
CCOC(=O)N1CCC(NS(=O)(=O)c2ccc(C)c(Cl)c2)CC1	none (no result: WT yeast gro inh, Arbovirus anti, RAM network inh)
Cc1nn(-c2ccccc2)c(=S)c2ccccc12	none
O=C(Nc1ccc(SC(F)F)cc1)c1ccc(F)cc1	none
Cc1ccc(NC(=O)Cn2c(-c3ccc(F)cc3)cnc2SCC(=O)Nc2c(C)cccc2C)cc1	none
Cc1cccc(C)c1OCCn1nc(C(=O)O)c2ccccc2c1=O	RAM network inh 10 (no result: Calb biofilm kill)
O=C(C1=C[C@H](c2ccccc2)C[C@H](OCCCCO)O1)N1CCOCC1	none (no result: NCF1 inh)
O=C(NC1CCCCC1)C(c1cccnc1)N(C(=O)CCl)c1cccc(Cl)c1 (stereo not given)	none
O=C(c1ccc(Cl)c(Cl)c1)c1cnc(Nc2ccccc2)s1	WT yeast gro inh 87 (no result: Calb biofilm kill)
O=C(CSc1nnc2scc(-c3ccccc3)n12)NCc1ccc2c(c1)OCO2	RAM network inh 9.6 (no result: Calb biofilm kill)
c1ccc2c(c1)[nH]c1c(N3CCCC3)ncnc12	WT yeast gro inh 69 (no result: Calb biofilm kill)
Cc1[nH]c(=O)[nH]c(=O)c1/C=C/C(=O)O	none (no result: WT yeast gro inh, Arbovirus anti, RAM network inh)
O=C(Nc1sc2c(c1C(=O)O)CCC2)c1cccs1	Arbovirus anti 55 (no result: Calb biofilm kill)
CCc1nnc(NC(=O)CSc2nnc(COc3ccccc3)n2-c2ccc(C)cc2)s1	none (no result: Calb biofilm kill)
C=CCSc1nnc(C)c(/C=C/Nc2ccc(Cl)cc2)n1	none
Cc1ccc(C(=O)Nc2cccc(C(F)(F)F)c2)cc1NC(=O)c1nccnc1N	none (no result: WT yeast gro inh, Arbovirus anti, RAM network inh)
Cc1ccc(S(=O)(=O)N2CCC(=O)N(CCOCc3ccc(F)cc3)CC2)cc1	none
O=C(O)COc1ccc(/C=C/c2nc3ccc([N+](=O)[O-])cc3s2)cc1	none (no result: WT yeast gro inh, Arbovirus anti, RAM network inh)
C/C(=N\NC(=S)NCc1ccccc1)c1ccccc1	WT yeast gro inh 62
COc1ccc2c(C)cc(Sc3nnnn3-c3ccccc3)nc2c1	Arbovirus anti 31
O=c1c(-c2ccccc2)c(O)cc(-c2ccncc2)n1-c1ccc(Cl)cc1	none
COc1cc(Br)cc(-c2nc3c(c(=O)[nH]c(=O)n3Cc3ccccc3)n2C)c1O	Arbovirus anti 53 (no result: Calb biofilm kill)
COc1ccc(-c2nc(-c3ccccc3)nc(N3CCN(C)CC3)c2C#N)cc1	none (no result: Calb biofilm kill)
COCCNc1oc(/C=C/c2ccccc2)nc1C#N	Hck-Nef inh 67 (not shown: WT yeast gro inh, Arbovirus anti, RAM network inh)

Compound activity as filed in PubChem BioAssay.
